Data as given in ChEMBL document CHEMBL1134346, “Labeling and evaluation of N-[11C]methylated quinoline-2-carboxamides as potential radioligands for visualization of peripheral benzodiazepine receptors” (J Med Chem, 2001).

Legend:
Rattus norvegicus [1] = species on record: Rattus norvegicus; experiment: Tissue (pituitary) distribution in Albino male CD rats after 90 minutes expressed as percent of injected dose per gram of organ.; assay type: ADME, organism-based, Pituitary gland; details: in vivo, 1.5 h
Outline: (§1)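 Male albino CD rats (225-250 g) received the 11C-labelled radioligand in saline by tail-vein injection. Three rats per time point were decapitated under light ether anaesthesia at 5, 15, 30, 60 or 90 min. Blood was collected heparinized and plasma separated by centrifugation. The pituitary was dissected from the brain. Lung, liver (three-lobe pieces) and right deltoid muscle were sampled, washed in cold saline, gamma-counted and weighed. Results are %I.D./g.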

Rattus norvegicus [2] = species on record: Rattus norvegicus; experiment: Tissue (pituitary) distribution in Albino male CD rats after 5 minutes expressed as percent of injected dose per gram of organ.; assay type: ADME, organism-based, Pituitary gland; details: in vivo; outline: as §1
Rattus norvegicus [3] = species on record: Rattus norvegicus; experiment: Tissue (muscle) distribution in Albino male CD rats after 5 minutes expressed as percent of injected dose per gram of organ.; assay type: ADME, organism-based; details: in vivo; outline: as §1
Rattus norvegicus [4] = species on record: Rattus norvegicus; experiment: Tissue (lung) concentration of radioactivity at 30 min post-injection into Albino male CD rats with vehicle.; assay type: ADME, organism-based; details: in vivo, 0.5 h
Outline: (§2)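 Blocking study in male albino CD rats, five per group. Immediately before the 11C radioligand (in saline, i.v. tail vein), rats received 30 µL tail-vein PK 11195 (5 mg/kg; 1.4-1.6 mg) in DMSO:EtOH 1:1, or vehicle. Rats were decapitated at 30 min. Tissues were dissected, washed, gamma-counted and weighed as in the biodistribution study. Results are %I.D./g.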

Rattus norvegicus [5] = species on record: Rattus norvegicus; experiment: Tissue (adrenal gland) distribution in Albino male CD rats after 90 minutes expressed as percent of injected dose per gram of organ.; assay type: ADME, organism-based; details: in vivo, 1.5 h
Outline: (§3)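 Radioligand given in saline into tail vein of male albino CD rats (225-250 g); 100-200 µCi per animal, 1-2 Ci/µmol at injection depending on radioligand. Three rats per time point were decapitated under light ether anaesthesia. Blood, plasma, brain regions and washed organs were weighed and gamma-counted. Uptake is %I.D./g tissue, mean ± SD.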

Rattus norvegicus [6] = species on record: Rattus norvegicus; experiment: Tissue (heart) distribution in Albino male CD rats after 15 minutes expressed as percent of injected dose per gram of organ.; assay type: ADME, organism-based; details: in vivo, 0.25 h; outline: as §3
Rattus norvegicus [7] = species on record: Rattus norvegicus; experiment: Tissue (blood) distribution in Albino male CD rats after 60 minutes expressed as percent of injected dose per gram of organ.; assay type: ADME, organism-based; details: in vivo, 1 h; outline: as §3
Rattus norvegicus [8] = species on record: Rattus norvegicus; experiment: Tissue (cortex) distribution in Albino male CD rats after 60 minutes expressed as percent of injected dose per gram of organ.; assay type: ADME, organism-based; details: in vivo, 1 h; outline: as §3
Rattus norvegicus [9] = species on record: Rattus norvegicus; experiment: Tissue (adrenal gland) distribution in Albino male CD rats after 60 minutes expressed as percent of injected dose per gram of organ.; assay type: ADME, organism-based; details: in vivo, 1 h; outline: as §3
Rattus norvegicus [10] = species on record: Rattus norvegicus; experiment: Tissue (testicle) distribution in Albino male CD rats after 5 minutes expressed as percent of injected dose per gram of organ.; assay type: ADME, organism-based; details: in vivo; outline: as §1
Rattus norvegicus [11] = species on record: Rattus norvegicus; experiment: Tissue (cerebellum) distribution in Albino male CD rats after 60 minutes expressed as percent of injected dose per gram of organ.; assay type: ADME, organism-based; details: in vivo, 1 h; outline: as §3
Rattus norvegicus [12] = species on record: Rattus norvegicus; experiment: Tissue (plasma) distribution in Albino male CD rats after 60 minutes expressed as percent of injected dose per gram of organ.; assay type: ADME, organism-based; details: in vivo, 1 h; outline: as §1
[13] = target: Translocator protein (Rattus norvegicus) (UniProt P16257); experiment: Tissue (lung) concentration of radioactivity at 30 min post-injection into Albino male CD rats after pretreatment with cold PK 11195.; assay type: functional; outline: as §2
Translocator protein (Rattus norvegicus), sequence (P16257 whole entry, looked up): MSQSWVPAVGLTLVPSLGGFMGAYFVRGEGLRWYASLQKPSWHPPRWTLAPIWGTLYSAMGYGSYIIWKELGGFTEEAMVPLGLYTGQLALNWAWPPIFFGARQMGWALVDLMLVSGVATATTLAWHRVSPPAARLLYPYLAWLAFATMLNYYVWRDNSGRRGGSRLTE

Rattus norvegicus [14] = species on record: Rattus norvegicus; experiment: Tissue (liver) concentration of radioactivity at 30 min post-injection into Albino male CD rats with vehicle.; assay type: ADME, organism-based; details: in vivo, 0.5 h
Outline: (§4)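 Separate groups of five rats received tail-vein PK 11195 (1.4-1.6 mg; 5 mg/kg) in 30 µL DMSO:EtOH 1:1, or vehicle alone, immediately before iv radioligand (90-170 µCi in saline, 0.9-1 Ci/µmol). Rats were decapitated at 30 min and tissues gamma-counted; values are %I.D./g.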

[15] = target: Translocator protein (Rattus norvegicus) (UniProt P16257); experiment: Tissue (heart) concentration of radioactivity at 30 min post-injection into Albino male CD rats after pretreatment with cold PK 11195.; assay type: functional; outline: as §4
[16] = target: Translocator protein (Rattus norvegicus) (UniProt P16257); experiment: Tissue (spleen) concentration of radioactivity at 30 min post-injection into Albino male CD rats after pretreatment with cold PK 11195.; assay type: functional, tissue-based; outline: as §2
Rattus norvegicus [17] = species on record: Rattus norvegicus; experiment: Tissue (cerebellum) distribution in Albino male CD rats after 90 minutes expressed as percent of injected dose per gram of organ.; assay type: ADME, organism-based; details: in vivo, 1.5 h; outline: as §3
Rattus norvegicus [18] = species on record: Rattus norvegicus; experiment: Tissue (intestine) distribution in Albino male CD rats after 60 minutes expressed as percent of injected dose per gram of organ.; assay type: ADME, organism-based; details: in vivo, 1 h; outline: as §3
Rattus norvegicus [19] = species on record: Rattus norvegicus; experiment: Tissue (muscle) concentration of radioactivity at 30 min post-injection into Albino male CD rats with vehicle.; assay type: ADME, organism-based; details: in vivo, 0.5 h; outline: as §2
[20] = target: Translocator protein (Rattus norvegicus) (UniProt P16257); experiment: Tissue (muscle) concentration of radioactivity at 30 min post-injection into Albino male CD rats after pretreatment with cold PK 11195.; assay type: functional; outline: as §2
[21] = target: Translocator protein (Rattus norvegicus) (UniProt P16257); experiment: Tissue (adrenal gland) concentration of radioactivity at 30 min post-injection into Albino male CD rats after pretreatment with cold PK 11195.; assay type: functional, tissue-based; outline: as §4
Rattus norvegicus [22] = species on record: Rattus norvegicus; experiment: Tissue (blood) distribution in Albino male CD rats after 15 minutes expressed as percent of injected dose per gram of organ.; assay type: ADME, organism-based; details: in vivo, 0.25 h; outline: as §3
Rattus norvegicus [23] = species on record: Rattus norvegicus; experiment: Tissue (kidney) distribution in Albino male CD rats after 30 minutes expressed as percent of injected dose per gram of organ.; assay type: ADME, organism-based; details: in vivo, 0.5 h; outline: as §3
Rattus norvegicus [24] = species on record: Rattus norvegicus; experiment: Tissue (pituitary) distribution in Albino male CD rats after 15 minutes expressed as percent of injected dose per gram of organ.; assay type: ADME, organism-based, Pituitary gland; details: in vivo, 0.25 h; outline: as §1
Rattus norvegicus [25] = species on record: Rattus norvegicus; experiment: Tissue (spleen) distribution in Albino male CD rats after 30 minutes expressed as percent of injected dose per gram of organ.; assay type: ADME, organism-based; details: in vivo, 0.5 h; outline: as §1
Rattus norvegicus [26] = species on record: Rattus norvegicus; experiment: Tissue (testicle) distribution in Albino male CD rats after 90 minutes expressed as percent of injected dose per gram of organ.; assay type: ADME, organism-based; details: in vivo, 1.5 h
Rattus norvegicus [27] = species on record: Rattus norvegicus; experiment: Tissue (liver) distribution in Albino male CD rats after 15 minutes expressed as percent of injected dose per gram of organ.; assay type: ADME, organism-based; details: in vivo, 0.25 h; outline: as §3
Rattus norvegicus [28] = species on record: Rattus norvegicus; experiment: Tissue (liver) distribution in Albino male CD rats after 60 minutes expressed as percent of injected dose per gram of organ.; assay type: ADME, organism-based; details: in vivo, 1 h; outline: as §1
Rattus norvegicus [29] = species on record: Rattus norvegicus; experiment: Tissue (cerebellum) distribution in Albino male CD rats after 30 minutes expressed as percent of injected dose per gram of organ.; assay type: ADME, organism-based; details: in vivo, 0.5 h; outline: as §3
Rattus norvegicus [30] = species on record: Rattus norvegicus; experiment: Tissue (liver) distribution in Albino male CD rats after 30 minutes expressed as percent of injected dose per gram of organ.; assay type: ADME, organism-based; details: in vivo, 0.5 h; outline: as §1
Rattus norvegicus [31] = species on record: Rattus norvegicus; experiment: Tissue (adrenal gland) distribution in Albino male CD rats after 5 minutes expressed as percent of injected dose per gram of organ.; assay type: ADME, organism-based; details: in vivo; outline: as §3
Rattus norvegicus [32] = species on record: Rattus norvegicus; experiment: Tissue (plasma) distribution in Albino male CD rats after 90 minutes expressed as percent of injected dose per gram of organ.; assay type: ADME, organism-based; details: in vivo, 1.5 h; outline: as §1
Rattus norvegicus [33] = species on record: Rattus norvegicus; experiment: Tissue (spleen) distribution in Albino male CD rats after 15 minutes expressed as percent of injected dose per gram of organ.; assay type: ADME, organism-based; details: in vivo, 0.25 h
Rattus norvegicus [34] = species on record: Rattus norvegicus; experiment: Tissue (blood) distribution in Albino male CD rats after 30 minutes expressed as percent of injected dose per gram of organ.; assay type: ADME, organism-based; details: in vivo, 0.5 h; outline: as §3
Rattus norvegicus [35] = species on record: Rattus norvegicus; experiment: Tissue (intestine) distribution in Albino male CD rats after 90 minutes expressed as percent of injected dose per gram of organ.; assay type: ADME, organism-based; details: in vivo, 1.5 h; outline: as §3
Rattus norvegicus [36] = species on record: Rattus norvegicus; experiment: Tissue (testicle) distribution in Albino male CD rats after 60 minutes expressed as percent of injected dose per gram of organ.; assay type: ADME, organism-based; details: in vivo, 1 h; outline: as §1
Rattus norvegicus [37] = species on record: Rattus norvegicus; experiment: Tissue (lung) distribution in Albino male CD rats after 30 minutes expressed as percent of injected dose per gram of organ.; assay type: ADME, organism-based; details: in vivo, 0.5 h; outline: as §1
Rattus norvegicus [38] = species on record: Rattus norvegicus; experiment: Tissue (cortex) distribution in Albino male CD rats after 90 minutes expressed as percent of injected dose per gram of organ.; assay type: ADME, organism-based; details: in vivo, 1.5 h; outline: as §3
Rattus norvegicus [39] = species on record: Rattus norvegicus; experiment: Tissue (heart) distribution in Albino male CD rats after 30 minutes expressed as percent of injected dose per gram of organ.; assay type: ADME, organism-based; details: in vivo, 0.5 h; outline: as §3
[40] = target: Translocator protein (Rattus norvegicus) (UniProt P16257); experiment: Tissue (pituitary) concentration of radioactivity at 30 min post-injection into Albino male CD rats after pretreatment with cold PK 11195.; assay type: functional, tissue-based; details: Pituitary gland; outline: as §2

## CCC(C)N(C)C(=O)c1nc2ccccc2c(-c2ccccc2F)c1C (stereo not given)
Rattus norvegicus [1]
  I.D./g: 0.15%
Rattus norvegicus [2]
  I.D./g: 0.16%
Rattus norvegicus [3]
  I.D./g: 0.06%
Rattus norvegicus [4]
  I.D./g: 0.56%
Rattus norvegicus [5]
  I.D./g: 2.22%
Rattus norvegicus [6]
  I.D./g: 0.86%
Rattus norvegicus [7]
  I.D./g: 0.08%
Rattus norvegicus [8]
  I.D./g: 0.07%
Rattus norvegicus [9]
  I.D./g: 2.85%
Rattus norvegicus [10]
  I.D./g: 0.04%
Rattus norvegicus [11]
  I.D./g: 0.07%
Rattus norvegicus [12]
  I.D./g: 0.06%
[13]
  I.D./g: < 0.12%
Rattus norvegicus [14]
  I.D./g: 0.35%
[15]
  I.D./g: < 0.11%
[16]
  I.D./g: < 0.09%
Rattus norvegicus [17]
  I.D./g: 0.06%
Rattus norvegicus [18]
  I.D./g: 0.25%
Rattus norvegicus [19]
  I.D./g: 0.05%
[20]
  I.D./g: < 0.03%
[21]
  I.D./g: < 0.78%
Rattus norvegicus [22]
  I.D./g: 0.14%
Rattus norvegicus [23]
  I.D./g: 0.55%
Rattus norvegicus [24]
  I.D./g: 0.27%
Rattus norvegicus [25]
  I.D./g: 0.77%
Rattus norvegicus [26]
  I.D./g: 0.08%
Rattus norvegicus [27]
  I.D./g: 0.69%
Rattus norvegicus [28]
  I.D./g: 0.45%
Rattus norvegicus [29]
  I.D./g: 0.09%
Rattus norvegicus [30]
  I.D./g: 0.55%
Rattus norvegicus [31]
  I.D./g: 1.12%
Rattus norvegicus [32]
  I.D./g: 0.04%
Rattus norvegicus [33]
  I.D./g: 0.75%
Rattus norvegicus [34]
  I.D./g: 0.11%
Rattus norvegicus [35]
  I.D./g: 0.24%
Rattus norvegicus [36]
  I.D./g: 0.09%
Rattus norvegicus [37]
  I.D./g: 2.09%
Rattus norvegicus [38]
  I.D./g: 0.06%
Rattus norvegicus [39]
  I.D./g: 0.73%
[40]
  I.D./g: > 0.06%
